The source made the active and inactive calls. The calls are words filed in the database; no cut-off is given here.
Legend:
Bacillus cereus [1] = assay: Bactericidal activity against Bacillus cereus CECT 148 at 0.2 mg/disk after 24 hrs by agar diffusion assay; assay type: functional
Outline: (§1)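 Each bacterium, kept as 24-h cultures on solid-medium slants, was reactivated in Nutrient Broth for 24 h at 28 or 37 °C depending on species. 1 mL of this suspension was plated and overlaid with 15 mL Plate Count Agar. Once the agar solidified, five paper disks loaded with test product were applied. Plates were incubated 24 h in the dark at 28 or 37 °C by species.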

Staphylococcus aureus [2] = assay: Bactericidal activity against Staphylococcus aureus CECT 86 at 0.2 mg/disk after 24 hrs by agar diffusion assay; assay type: functional; outline: as §1
Enterococcus faecalis [3] = assay: Bactericidal activity against Enterococcus faecalis CECT 481 at 0.2 mg/disk after 24 hrs by agar diffusion assay; assay type: functional; outline: as §1
Salmonella typhi [4] = assay: Bactericidal activity against Salmonella typhi CECT 409 at 0.2 mg/disk after 24 hrs by agar diffusion assay; assay type: functional; conditions: for Activity: Salmonella enterica subsp. enterica serovar Typhi
Outline: (§2)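 Bacteria from 24-h slant cultures reactivated in Nutrient Broth for 24 h at 28 or 37 °C depending on strain. 1 mL of suspension was placed in a plate and overlaid with 15 mL Plate Count Agar. After solidification, five paper disks loaded with compound were applied. Plates were incubated 24 h in the dark at 28 or 37 °C depending on strain.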

Escherichia coli [5] = assay: Bactericidal activity against Escherichia coli CECT 405 at 0.2 mg/disk after 24 hrs by agar diffusion assay; assay type: functional; outline: as §1
Escherichia coli [6] = assay: Bactericidal activity against Escherichia coli CECT 100 at 0.2 mg/disk after 24 hrs by agar diffusion assay; assay type: functional; outline: as §1
[7] = tested on: Pectobacterium carotovorum; assay: Bactericidal activity against Erwinia carotovora CECT 225 at 0.2 mg/disk after 24 hrs by agar diffusion assay; assay type: functional; outline: as §1
Aspergillus parasiticus [8] = assay: Fungicidal activity against Aspergillus parasiticus CECT 2681 at 0.4 mg/disk after 48 hrs by agar diffusion assay; assay type: functional, organism-based
Outline: (§3)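 Fungi were grown 7 days at 28 °C on PDA, then suspended in 0.05% Tween 80 in sterile water to about 10^6 conidia/mL. 1 mL was mixed into 15 mL PDA. After setting, four 0.5 cm paper disks impregnated with test product were added. Controls were solvent-only disks and benomyl disks, dosed per fungus. The read-out was the no-growth inhibition zone (mm), as the mean ± SE of three independent experiments.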

Trichoderma viride [9] = assay: Fungicidal activity against Trichoderma viride CECT 2423 at 0.4 mg/disk after 48 hrs by agar diffusion assay; assay type: functional, organism-based; outline: as §3
Fusarium culmorum [10] = assay: Fungicidal activity against Fusarium culmorum CCM 172 at […] after 48 hrs by agar diffusion assay; assay type: functional, organism-based; conditions: 0.4 mg/disk; outline: as §3
[11] = tested on: Phytophthora citrophthora; assay: Fungicidal activity against Phytophthora citrophthora CECT 2353 at 0.4 mg/disk after 48 hrs by agar diffusion assay; assay type: functional, organism-based; outline: as §3
Geotrichum candidum [12] = assay: Fungicidal activity against Geotrichum candidum CCM 245 at 0.4 mg/disk after 48 hrs by agar diffusion assay; assay type: functional, organism-based; outline: as §3
Trichoderma viride [13] = assay: Fungicidal activity against Trichoderma viride CECT 2423 at 0.2 mg/disk after 48 hrs by agar diffusion assay; assay type: functional; outline: as §3
Fusarium culmorum [14] = assay: Fungicidal activity against Fusarium culmorum CCM 172 at 0.2 mg/disk after 48 hrs by agar diffusion assay; assay type: functional; outline: as §3
[15] = tested on: Phytophthora citrophthora; assay: Fungicidal activity against Phytophthora citrophthora CECT 2353 at 0.2 mg/disk after 48 hrs by agar diffusion assay; assay type: functional; outline: as §3
Geotrichum candidum [16] = assay: Fungicidal activity against Geotrichum candidum CCM 245 at 0.2 mg/disk after 48 hrs by agar diffusion assay; assay type: functional; outline: as §3
Aspergillus parasiticus [17] = assay: Fungicidal activity against Aspergillus parasiticus CECT 2681 at 0.2 mg/disk after 48 hrs by agar diffusion assay; assay type: functional; outline: as §3
[18] = tested on: Pectobacterium carotovorum; assay: Bactericidal activity against Erwinia carotovora CECT 225 at 0.3 mg/disk after 24 hrs by agar diffusion assay; assay type: functional, organism-based; outline: as §1
Enterococcus faecalis [19] = assay: Bactericidal activity against Enterococcus faecalis CECT 481 at 0.3 mg/disk after 24 hrs by agar diffusion assay; assay type: functional, organism-based; outline: as §1
Bacillus cereus [20] = assay: Bactericidal activity against Bacillus cereus CECT 148 at 0.3 mg/disk after 24 hrs by agar diffusion assay; assay type: functional, organism-based; outline: as §1
Staphylococcus aureus [21] = assay: Bactericidal activity against Staphylococcus aureus CECT 86 at 0.3 mg/disk after 24 hrs by agar diffusion assay; assay type: functional, organism-based; outline: as §1
Escherichia coli [22] = assay: Bactericidal activity against Escherichia coli CECT 100 at 0.3 mg/disk after 24 hrs by agar diffusion assay; assay type: functional, organism-based; outline: as §1
Salmonella typhi [23] = assay: Bactericidal activity against Salmonella typhi CECT 409 at 0.3 mg/disk after 24 hrs by agar diffusion assay; assay type: functional, organism-based; conditions: Salmonella enterica subsp. enterica serovar Typhi; outline: as §2
Escherichia coli [24] = assay: Bactericidal activity against Escherichia coli CECT 405 at 0.3 mg/disk after 24 hrs by agar diffusion assay; assay type: functional, organism-based; outline: as §1
Aspergillus parasiticus [25] = assay: Fungicidal activity against Aspergillus parasiticus CECT 2681 at 20 ug/disk after 48 hrs by agar diffusion assay; assay type: functional; conditions: CECT 2681, 48 h, read-out: IZ
Outline: (§4)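 Fungi were grown on PDA for 7 days at 28 °C and suspended in 0.05% Tween 80 to about 10^6 conidia/mL. 1 mL was mixed into 15 mL PDA. Four 0.5 cm paper disks carrying compound were placed on the set agar. Solvent-only disks served as negative control. The inhibition zone (mm) around each disk was measured. Values are the mean of three independent experiments.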

Trichoderma viride [26] = assay: Fungicidal activity against Trichoderma viride CECT 2423 at 20 ug/disk after 48 hrs by agar diffusion assay; assay type: functional; conditions: CECT 2423, 48 h, read-out: IZ; outline: as §4
[27] = tested on: Phytophthora citrophthora; assay: Fungicidal activity against Phytophthora citrophthora CECT 2353 at 30 ug/disk after 48 hrs by agar diffusion assay; assay type: functional; conditions: CECT 2353, 48 h, read-out: IZ; outline: as §4

Compound	Activity (Aspergillus parasiticus [8])	Activity (Trichoderma viride [9])	Activity (Fusarium culmorum [10])	Activity [11]	Activity (Geotrichum candidum [12])	inhibition zone (IZ) (Bacillus cereus [1]) [mm]	inhibition zone (IZ) (Staphylococcus aureus [2]) [mm]	inhibition zone (IZ) (Enterococcus faecalis [3]) [mm]	inhibition zone (IZ) (Salmonella typhi [4]) [mm]	inhibition zone (IZ) (Escherichia coli [5]) [mm]	inhibition zone (IZ) (Escherichia coli [6]) [mm]	inhibition zone (IZ) [7] [mm]	inhibition zone (IZ) (Fusarium culmorum [14]) [mm]	inhibition zone (IZ) (Geotrichum candidum [16]) [mm]	also measured
O=C(COc1cc2c(cc1OCC(=O)Nc1ccccc1)C1CCC(=O)N1CC2)Nc1ccccc1 (stereo not given)	inactive	inactive	inactive	inactive	inactive										Activity (Bacillus cereus [1]): inactive; Activity (Staphylococcus aureus [2]): inactive; Activity (Enterococcus faecalis [3]): inactive; Activity (Salmonella typhi [4]): inactive; Activity (Escherichia coli [5]): inactive; Activity (Escherichia coli [6]): inactive; Activity [7]: inactive
CCNC(=O)Oc1ccc2c(c1)CCN1C(=O)CCC21 (stereo not given)						6.5	0	8.5	7.5	6.83	6.33	8.83	0	0	inhibition zone (IZ) (Trichoderma viride [13]): 0 mm; inhibition zone (IZ) [15]: 9.66 mm; inhibition zone (IZ) (Aspergillus parasiticus [17]): 0 mm
O=C1CCC2c3cc(O)c(O)cc3CCN12 (racemic)	inactive	inactive	inactive	inactive	inactive	6.66	0	0	0	0	0	0			
O=C1CCC2c3cc(O)c(Cl)cc3CCN12 (stereo not given)	inactive	inactive	inactive	inactive	inactive										Activity (Bacillus cereus [1]): inactive; Activity (Staphylococcus aureus [2]): inactive; Activity (Enterococcus faecalis [3]): inactive; Activity (Salmonella typhi [4]): inactive; Activity (Escherichia coli [5]): inactive; Activity (Escherichia coli [6]): inactive; Activity [7]: inactive
COc1cc2c(cc1OC)C1CCC(=O)N1CC2 (stereo not given)	inactive	inactive	inactive	inactive	inactive										Activity [18]: Active; Activity (Enterococcus faecalis [19]): Active; Activity (Bacillus cereus [20]): Active; Activity (Staphylococcus aureus [21]): Active; Activity (Escherichia coli [22]): Active; Activity (Salmonella typhi [23]): Active; Activity (Escherichia coli [24]): Active
CCNC(=O)Oc1cc2c(cc1Cl)CCN1C(=O)CCC21 (stereo not given)	inactive	inactive	inactive	inactive	inactive										Activity (Bacillus cereus [1]): inactive; Activity (Staphylococcus aureus [2]): inactive; Activity (Enterococcus faecalis [3]): inactive; Activity (Salmonella typhi [4]): inactive; Activity (Escherichia coli [5]): inactive; Activity (Escherichia coli [6]): inactive; Activity [7]: inactive
O=C(COc1ccc2c(c1)CCN1C(=O)CCC21)N1CCCCC1 (stereo not given)															Activity (Bacillus cereus [1]): inactive; Activity (Staphylococcus aureus [2]): inactive; Activity (Enterococcus faecalis [3]): inactive; Activity (Salmonella typhi [4]): inactive; Activity (Escherichia coli [5]): inactive; Activity (Escherichia coli [6]): inactive; Activity [7]: inactive; Activity (Trichoderma viride [13]): inactive; Activity (Fusarium culmorum [14]): inactive; Activity [15]: inactive; Activity (Geotrichum candidum [16]): inactive; Activity (Aspergillus parasiticus [17]): inactive
O=C1CCC2c3cc(OCc4ccc(F)cc4)c(OCc4ccc(F)cc4)cc3CCN12 (stereo not given)	inactive	inactive	inactive	inactive	inactive	7.33	0	6.33	5.83	6.83	0	7			
O=C1CCC2c3ccc(OCc4ccc(F)cc4)cc3CCN12 (stereo not given)						7.5	6.33	0	0	6.16	0	8	10.5	7	inhibition zone (IZ) (Trichoderma viride [13]): 8.1 mm; inhibition zone (IZ) [15]: 10.66 mm; inhibition zone (IZ) (Aspergillus parasiticus [17]): 7.83 mm
O=C(COc1ccc2c(c1)CCN1C(=O)CCC21)Nc1ccccc1 (stereo not given)						8.83	0	7.33		7.5	0	8			Activity (Trichoderma viride [13]): inactive; Activity (Fusarium culmorum [14]): inactive; Activity [15]: inactive; Activity (Geotrichum candidum [16]): inactive; Activity (Aspergillus parasiticus [17]): inactive
O=C1CCC2c3ccc(O)cc3CCN12 (stereo not given)						7.5	0	0	0	0	0	0			Activity (Trichoderma viride [13]): inactive; Activity (Fusarium culmorum [14]): inactive; Activity [15]: inactive; Activity (Geotrichum candidum [16]): inactive; Activity (Aspergillus parasiticus [17]): inactive
COc1cc2c(cc1Cl)CCN1C(=O)CCC21 (stereo not given)						7.33	7.83	6.83		6.83	6.16	10.33	7.5	6.33	inhibition zone (IZ) (Trichoderma viride [13]): 0 mm; inhibition zone (IZ) [15]: 6.83 mm; inhibition zone (IZ) (Aspergillus parasiticus [17]): 7.5 mm
CN(C)[C@@H]1C(O)=C(C(N)=O)C(=O)[C@@]2(O)C(O)=C3C(=O)c4c(O)cccc4[C@@](C)(O)[C@H]3C[C@@H]12 [TETRACYCLINE]						24.33	27	26		25.66	25.66	13.33			
O=C1CCC2c3ccc(OCc4ccccc4)cc3CCN12 (stereo not given)						8.66	0	6.83	6	6.33	0	7.26	12	6.16	inhibition zone (IZ) (Trichoderma viride [13]): 6 mm; inhibition zone (IZ) [15]: 11.33 mm; inhibition zone (IZ) (Aspergillus parasiticus [17]): 6.83 mm
CCCCNC(=O)n1c(NC(=O)OC)nc2ccccc21 [BENOMYL]													27.66	0	zone of inhibition at 20 µg/disc (Aspergillus parasiticus [25]): 29.3 mm; zone of inhibition at 20 µg/disc (Trichoderma viride [26]): 29.3 mm; zone of inhibition at 30 µg/disc [27]: 44.3 mm
